# Hits are enriched below; roughly 2.1% of the tested compounds scored in any of these assays.
# DENV2 CPE – protects cells from dengue virus 2 cytopathic effect; 350,000 tested, 1.7% active; AID 651640; DENV2-infected cells, cytopathic effect rescue, plate reader; CPE inhibition, % at 9.99 µM; in the data active = CPE inhibition above about 20%, passing the limit was not always enough; tested in BHK-21 cells;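 note: 0% = median of neutral control wells and 100% = median of positive control wells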
# Statin myotox sup – protects C2C12 myotubes from simvastatin toxicity; ATP luminescence, 48 h; scaled: DMSO 0, geranylgeraniol control 100; 330,000 tested, 0.78% active; rescue of ATP level, % at 7.49 µM; AID 602340;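 active = mean ATP rescue above about 67%, or every replicate alone reaching that limit, limit read from the data, passing the limit was not always enough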;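 note: myotubes were challenged with 10 µM simvastatin during compound exposure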
# Cneo AK release – Cryptococcus neoformans lysis via adenylate kinase release. 360,000 tested, 0.2% active. lysis activity, % at 15 µM. AID 651654. C. neoformans lysis, adenylate kinase release luminescence, 4 h; normalised: neutral wells 0, clomiphene wells 100;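 active = mean lysis activity across replicates of at least 80%, whatever share of replicates individually reach that level; inactive = mean lysis activity below 80%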
#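 Material: C. neoformans cells; Schedule: 4 h static compound exposure, 37 °C, read 1 h post-reagent; Measured by: adenylate kinase release luminescence; Read-out: signal increase indicating cell lysis; Controls: Clomiphene as positive lysis control.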
# Xi reactivation – X-chromosome reactivation activator | AID 743238 | 360,000 tested, 0.055% active | activation, % at 7.58 µM | XiGFP mouse fibroblasts, % GFP-positive cells imaging, 3 d; cells co-treated with 5-aza-dC sensitizer; scaled so ellipticine positive control = 100%;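 active = mean normalized replicate activation at least 10% and every replicate at or above 10%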;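 note: 0% = median of on-plate neutral control wells and 100% = ellipticine 6 µM median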
#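 Material: XiGFP fibroblasts, SV40-immortalized. Buffer or medium: DMEM plus 5-aza-dC sensitizer. Compound: single concentration per compound, delivered by pin transfer. Times: 3 days compound exposure. Controls: ellipticine 6 µM.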
# * hit, by the source's call; / = no result shown.
SMILES,DENV2 CPE,Statin myotox sup,Cneo AK release,Xi reactivation
Cc1cccc(-n2c(O)c(C=NC3CCS(=O)(=O)C3)c3ccccc3c2=O)c1 (stereo unspecified),/,138*,7,/
CC(SC(C)C(=O)NN=Cc1ccc(F)cc1)C(=O)NN=Cc1ccc(F)cc1 (stereo unspecified),-14,122*,3,0
C[C@H]1CCCCO[C@H](CN(C)Cc2ccc(Cl)c(Cl)c2)[C@@H](C)CN([C@@H](C)CO)C(=O)c2cc(NC(=O)CCC(F)(F)F)ccc2O1,2,/,1,0
C[C@@H]1CN([C@@H](C)CO)C(=O)Cc2cc(NC(=O)NC3CCCCC3)ccc2O[C@@H]1CN(C)C(=O)Nc1cccc2ccccc12,6,-11,-7,-1
Cc1c(C(=O)Nc2c(F)cccc2F)sc2ncn(CC(=O)N3CCCCC3)c(=O)c12,3,-11,0,0
CC(=O)N(C[C@H]1N[C@H](CO)[C@H]1c1ccc(-c2ccc(F)cc2)cc1)C(C)C,64*,3,1,0
CCCNC(=O)N1C[C@@H](C)[C@H](OC)CN(C)C(=O)c2cc(NS(=O)(=O)CC(F)(F)F)ccc2OC[C@@H]1C,60*,3,-3,0
O=C([C@H]1O[C@@H](n2ccc(=O)[nH]c2=O)[C@H](O)[C@@H]1O)N1CCN(c2ccc(Cl)cn2)CC1,45*,3,-1,/
C[C@H](CO)N1C[C@H](C)[C@@H](CN(C)CC2CC2)OCCCC[C@H](C)Oc2ccc(NC(=O)Nc3ccc(F)cc3)cc2C1=O,1,25,3,0
CCOC(=O)c1sc(NC(=O)CN(CC(C)C)CC(C)C)c(C(=O)OCC)c1C,/,74*,2,/
c1cc(-c2ccc(N3CCOCC3)cc2)n2cnnc2c1,24*,1,-1,0
Cc1ccc(S(=O)(=O)N(C)C[C@H]2OCCCC[C@@H](C)Oc3ccc(NC(=O)Nc4ccc(C(F)(F)F)cc4)cc3C(=O)N([C@@H](C)CO)C[C@H]2C)cc1,24*,/,-3,0
COc1ccc(CN(C)C[C@H]2OCCCC[C@@H](C)Oc3ccc(NS(=O)(=O)c4cccs4)cc3C(=O)N([C@@H](C)CO)C[C@@H]2C)cc1,11,/,11,0
COc1ccc(S(=O)(=O)N(C)C[C@@H]2OCCCC[C@H](C)Oc3ccc(NS(=O)(=O)c4c(C)noc4C)cc3C(=O)N([C@H](C)CO)C[C@H]2C)cc1,96*,/,-1,0
COc1ccc(S(=O)(=O)Nc2ccc3c(c2)C(=O)N([C@@H](C)CO)C[C@@H](C)[C@H](CN(C)C(=O)NC(C)C)OCCCC[C@@H](C)O3)cc1,5,/,-5,-1
C[C@H](CO)N1C[C@H](C)[C@@H](CN(C)C(=O)Nc2ccc3c(c2)OCO3)Oc2ccc(NC(=O)Nc3ccc4c(c3)OCO4)cc2CC1=O,14,/,/,0
C[C@@H]1CCCCO[C@@H](CN(C)C(=O)NC2CCCCC2)[C@@H](C)CN([C@@H](C)CO)C(=O)c2cc(NC(=O)NC3CCCCC3)ccc2O1,-9,/,-2,0
CCc1cc(=O)oc2cc(OCC(=O)NC3CC(C)(C)NC(C)(C)C3)ccc12,36*,13,0,0
O=C(CC(F)(F)F)N1C[C@H]2[C@@H](c3ccccc31)[C@@H](CO)N2C(=O)Cc1ccccc1,-10,-25,-1,0
C[C@@H]1CN([C@H](C)CO)C(=O)Cc2cc(NC(=O)Nc3cccc4ccccc34)ccc2O[C@@H]1CN(C)S(=O)(=O)c1cccs1,-5,75*,0,0
COc1ccc(OC)c(-c2nnc3n2N=C(c2ccc(OC)c(OC)c2)CS3)c1,31*,-24,2,1
CO[C@H]1CN(C)C(=O)c2cc(NC(=O)c3cc(C)on3)ccc2OC[C@@H](C)N(C(=O)C2CC2)C[C@@H]1C,2,-4,-2,0
CCCN1[C@@H]2Cn3c(ccc(-c4ccccc4OC)c3=O)[C@H]1[C@@H](C(=O)N1CCOCC1)[C@@H]2CO,-11,/,/,0
CSc1nnc(-c2ccccc2)c(=O)[nH]1,/,97*,0,/
COc1ccc(S(=O)(=O)N[C@H]2C=C[C@H](CC(=O)NCCc3ccncc3)O[C@H]2CO)cc1,-7,-23,3,0
SMILES,DENV2 CPE,Statin myotox sup,Cneo AK release,Xi reactivation
COc1ccc(/C=C2/C(=O)N(c3cccc(F)c3)N=C2C)c(OC)c1,37*,-2,0,0
O=C(Nc1ccc(S(=O)(=O)Nc2ncccn2)cc1)c1cc([N+](=O)[O-])ccc1Cl,-2,21,2,0
O=C(Nc1ccc2c(c1)[C@H]1C[C@H](CC(=O)N3CCOCC3)O[C@H](CO)[C@H]1O2)NC1CCCCC1,3,1,-3,0
C[C@H]1CCCCO[C@H](CN(C)C(=O)Nc2ccc(F)cc2)[C@@H](C)CN([C@@H](C)CO)C(=O)c2cc(NS(=O)(=O)c3ccc(Cl)cc3)ccc2O1,/,/,85*,0
C[C@H](CO)N1C[C@H](C)[C@H](CN(C)C(=O)C2CC2)Oc2cc(-c3cccc(F)c3)ccc2S1(=O)=O,-1,17,9,-1
COC(=O)C1(C(=O)OC)NOC2C(=O)N(c3ccc(Cl)cc3Cl)C(=O)C21 (stereo unspecified),/,134*,0,/
C[C@H](CO)N1C[C@H](C)[C@@H](CN(C)S(=O)(=O)c2cn(C)cn2)Oc2c(NC(=O)Nc3cccc4ccccc34)cccc2C1=O,-1,58,5,-1
C[C@@H]1CN([C@H](C)CO)C(=O)Cc2cc(NC(=O)CCC(F)(F)F)ccc2O[C@H]1CN(C)C(=O)Nc1cccc2ccccc12,-2,12,1,0
COc1ccccc1C(=O)Nc1ccc2c(c1)OC[C@H](C)N(C(C)=O)C[C@@H](C)[C@H](OC)CN(C)C2=O,-7,-13,-1,0
Cc1ccc(S(=O)(=O)N[C@H]2CC[C@@H](CC(=O)N3CCc4ccccc4C3)O[C@@H]2CO)cc1,10,2,10,0
COc1ccc(NC(=O)Nc2ccc3c(c2)CC(=O)N([C@@H](C)CO)C[C@@H](C)[C@H](CN(C)S(C)(=O)=O)O3)cc1,30*,/,/,0
O=C(O)c1ccc(N2C(=O)C3ON(c4ccccc4)C(c4ccccc4F)C3C2=O)cc1 (stereo unspecified),/,2,2,/
COc1ccc([C@H]2N[C@]3(CCCN(Cc4ccc(C)cc4)C3=O)[C@H]3C(=O)N(C)C(=O)[C@@H]23)cc1,5,0,-3,0
CC(C)NC(=O)N1CCCCN2[C@H](CO)[C@@H](c3ccc(C#CC4CC4)cc3)[C@H]2C1,39*,29,1,0
CCOc1[nH]n(-c2ccccc2)c(=O)c1C=Nc1ccc(Cl)cc1,/,120*,5,/
CC1(c2ccc3ccccc3c2)CCC(=O)O1 (stereo unspecified),22*,/,/,0
COc1ccc(-c2nnc(N(C)C(=O)c3ccco3)s2)cc1OC,6,23,2,0
Cc1ccc(S(=O)(=O)N[C@H]2CC[C@H](CC(=O)NCCc3ccncc3)O[C@@H]2CO)cc1,-2,-7,-3,1
